TAAR1 antag = human TAAR1 antagonism | Q96RJ0 | AID 624466 | inhibition, % at 3 µM | CHO RD-HGA16 TAAR1, Fluo-8 calcium fluorescence, antagonist | actives 1.5% (n = 360,000);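 active means inhibition above a per-plate cutoff, the mean inhibition of test compounds on that plate plus 3 SD, cut at about 49% in these data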;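 further: 0% = DMSO plus EC80 beta-PEA response and 100% = DMSO alone without agonist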
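Test system – hTAAR1-expressing CHO RD-HGA16 cells, Gα16-coupled · Reagent – β-PEA at EC80 concentration, post-compound challenge · Compound dosing – 3 µM, single point · Timing – 140 s kinetic read after compound, 140 s after agonist · Detection – Fluo-8 intracellular calcium dye fluorescence, real-time kinetic reads · Control set – DMSO and EC80 PEA controls · Repeats – n of 1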
M1 ag = agonists of human M1 muscarinic receptor; AID 588814; CHO-K1 hM1, Fluo-8 calcium fluorescence, agonist mode; 0% DMSO, 100% acetylcholine EC100; activation, % at 3 µM; actives 0.33% (n = 360,000);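 active means activation above the run's mean compound activation plus 3 SD, cut at about 16% in these data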;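 further: peak over basal fluorescence ratio within a 140 s kinetic read after compound addition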
Target sequence (P11229 whole entry, looked up): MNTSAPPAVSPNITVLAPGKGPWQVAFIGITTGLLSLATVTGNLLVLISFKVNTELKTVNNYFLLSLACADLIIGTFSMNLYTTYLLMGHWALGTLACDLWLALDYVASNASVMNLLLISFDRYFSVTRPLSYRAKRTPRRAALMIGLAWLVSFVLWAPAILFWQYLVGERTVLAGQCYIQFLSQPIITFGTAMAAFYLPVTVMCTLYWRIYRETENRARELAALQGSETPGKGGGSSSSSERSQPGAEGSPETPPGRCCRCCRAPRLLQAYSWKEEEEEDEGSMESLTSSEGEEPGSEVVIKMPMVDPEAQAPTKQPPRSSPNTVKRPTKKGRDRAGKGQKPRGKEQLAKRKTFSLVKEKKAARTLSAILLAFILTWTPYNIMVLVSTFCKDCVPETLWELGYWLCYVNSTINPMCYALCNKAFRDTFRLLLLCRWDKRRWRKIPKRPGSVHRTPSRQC
CHRM1 antagonist = blocks human M1 muscarinic receptor. actives 1.3% (n = 360,000). inhibition, % at 3 µM. CHO-K1 hM1, Fluo-8 calcium fluorescence, ACh EC80 antagonist. P11229;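 active means percent inhibition above its own plate's cutoff, namely the mean of that plate's compound wells plus 3 SD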;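 further: peak over basal fluorescence ratio during 140 s after agonist addition; 0% = ACh EC80 plus DMSO and 100% = DMSO alone without agonist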
TAAR1 agonist = agonists of human TAAR1; Q96RJ0; CHO RD-HGA16 TAAR1, Fluo-8 calcium fluorescence; vehicle wells 0%, saturating PEA agonist 100%; activation, % at 3 µM; actives 0.99% (n = 360,000);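 active means activation above the mean activation of all test compounds in the run plus 3 SD, cut at about 38% in these data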
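Test system: RD-HGA16 (CHO) cells co-expressing Gα16 and hTAAR1 | Doses: Single dose, 3 µM | Schedule: 17-24 h seeding, 75 min 37 °C dye, 30 min RT | Evaluation: % activation from peak over basal fluorescence ratio, DMSO-to-PEA scaled | Technique: Kinetic Fluo-8 calcium fluorescence | Benchmarks: Low control DMSO, high control PEA (EC100)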
CHRM1 PAM = potentiates human M1 receptor response to acetylcholine | activation, % at 3 µM | CHO-K1 hM1, Fluo-8 calcium fluorescence, ACh EC20; 0% = ACh EC20, 100% = maximal ACh | actives 0.088% (n = 360,000); in the data active means activation above about 19%, passing the limit was not always enough
m5-HT2A agonist = activates the mouse 5-HT2A serotonin receptor; P35363; CHO-K1 mHTR2A beta-arrestin complementation, luminescence; percent of 30 µM serotonin response; activation, % at 7.6 µM; actives 0.66% (n = 360,000);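 active means activation above a run cutoff, the mean activation of all tested compounds plus 3 SD, cut at about 14% in these data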;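 further: 0% = plate median of compound wells and 100% = 30 µM serotonin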
TAAR1 nonsel count = nonselective antagonism, TAAR1 counter-screen. shares compounds with TAAR1 antag. counterscreen cell line, calcium fluorescence, antagonist mode. inhibition, % at 3 µM. actives 77% (n = 2,400). AID 651780; in the data active means inhibition above about 22%;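 further: CHO-Ga16 host cells stimulated with ATP at an EC80 level; 0% = agonist EC80 plus vehicle and 100% = vehicle without agonist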
TAAR1 antag conf = human TAAR1 antagonism, confirmed | shares compounds with TAAR1 antag | inhibition, % at 3 µM | TAAR1-expressing cells, fluorescence antagonist read-out | actives 40% (n = 2,400); in the data active means inhibition above about 49%;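 further: CHO-Ga16 host cells challenged with agonist PEA near its EC80; 0% = agonist at EC80 plus vehicle and 100% = vehicle with no agonist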
Ga16 nonsel ag = nonselective Ga16 agonism, counter-screen; shares compounds with TAAR1 antag; Ga16-expressing cells, calcium fluorescence, agonist counterscreen; activation, % at 3 µM; actives 18% (n = 2,400); in the data active means activation above about 12%;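 further: 0% = vehicle wells and 100% = saturating stimulus response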
TAAR1 ag counter = counter-screen for human TAAR1 antagonists: TAAR1 agonists. hTAAR1 cell line, fluorescence activation, agonist mode. actives 2% (n = 2,400). shares compounds with TAAR1 antag. activation, % at 3 µM. AID 651955; in the data active means activation above about 37%;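 further: CHO cells stably expressing TAAR1 with calcium dye readout; 0% = DMSO vehicle and 100% = full agonist response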
* = called active by the depositor; / = no result given. Only some compounds are listed: those with a hit (about 3.9% of all), similar ones and a draw of the others.

SMILES | TAAR1 antag | M1 ag | CHRM1 antagonist | TAAR1 agonist | CHRM1 PAM | m5-HT2A agonist | TAAR1 nonsel count | TAAR1 antag conf | Ga16 nonsel ag | TAAR1 ag counter
COc1ccccc1OCCCOc1cccc(/C=C2\SC(=O)NC2=O)c1 | 28 | 1 | -1 | 5 | -3 | 10 | / | / | / | /
COc1ccc(Cl)cc1NC(=O)Nc1ccc(C(=O)N2CCOCC2)cc1 | -18 | 1 | 10 | 18 | -2 | -6 | / | / | / | /
COc1ccc(-c2cn3c(C)c(C(=O)Nc4cccc(NC(C)=O)c4)sc3n2)cc1 | 50* | 2 | 7 | 15 | -16 | 6 | 27* | 47 | 13* | 9
O=C(CCC(=O)Nc1ccc(F)cc1)N/N=C/c1ccc(Br)cc1 | 53* | -3 | -13 | 37 | 7 | 7 | 9 | 34 | -1 | 19
Clc1ccc(OCc2nnc(SCc3nc4ccccc4[nH]3)n2Cc2ccco2)cc1 | 50* | -2 | -12 | 7 | 10 | 3 | 45* | 54* | 14* | 15
CCOc1ccc2nc(NC(=O)Cn3[nH]c(=O)c4ccccc4c3=O)sc2c1 | -4 | -3 | 4 | 1 | -2 | 0 | / | / | / | /
CCOC(=O)CSc1n[nH]c(NC(=O)NC(C)C)n1 | 14 | -4 | 2 | 0 | 0 | 4 | / | / | / | /
COc1ccc2[nH]c(=O)c(CN(CC3CCCO3)C(=O)Nc3ccccc3OC)cc2c1 (configuration not stated) | 63* | -1 | 29 | 16 | -10 | 1 | 29* | 42 | 6 | 6
COc1cc(C(=O)N/N=C/c2ccc(OC(=O)c3cccc(C)c3)c(OC)c2)ccc1O | 66* | -1 | 17 | 20 | -7 | -3 | 38* | 49* | 9 | 14
COc1ccc(C(C(=O)NCC2CCCO2)N(Cc2cccs2)C(=O)c2snc(C(N)=O)c2N)cc1OC (configuration not stated) | 55* | 4 | 1 | 23 | -5 | 0 | 25* | 44 | 9 | 15
Cc1ccc(C(=O)NCC(=O)OCC(=O)/C=C2\N(C)c3ccccc3C2(C)C)cc1C | 58* | -4 | 11 | 3 | -11 | -5 | 29* | 41 | 6 | 8
Cc1ccc(S(=O)(=O)NCC(=O)N2CCN(S(=O)(=O)c3ccc(Cl)cc3)CC2)cc1C | -23 | -3 | -12 | 0 | 5 | 3 | / | / | / | /
COc1ccc2c(c1)c(CCN1C(=O)c3ccccc3C1=O)cn2C(=O)c1ccco1 | 57* | -4 | -10 | 5 | -4 | 0 | 12 | 32 | 2 | 4
CCOc1ccc(N=Nc2c(C)noc2C)cc1 | -2 | -3 | 2 | 0 | 4 | 6 | / | / | / | /
Cc1ccc(NC(=O)c2ccc(S(=O)(=O)N3CCC(C)CC3)cc2)cc1 | 79* | -6 | -2 | 29 | -9 | -7 | 0 | -4 | 1 | -2
COCCn1nnnc1C(c1ccc(OC)c(OC)c1)N1CCN(C(=O)c2ccco2)CC1 (configuration not stated) | 0 | -1 | -3 | 3 | 8 | 2 | / | / | / | /
N#CC1=C(N)OC(c2ccccc2)=C(C#N)C1c1ccc2c(c1)OCO2 (configuration not stated) | 0 | 0 | 14 | 10 | 3 | -2 | / | / | / | /
CC(C)(C)NC(=O)NC(=O)COC(=O)Cc1coc2ccc3ccccc3c12 | 52* | -8 | 6 | 7 | -7 | 1 | 24* | 28 | 4 | 2
CCC(=O)N(C)/C=C1\Sc2ccccc2C1=O | -3 | -3 | -15 | 3 | 9 | -1 | / | / | / | /
Cc1ccc2cccc(OCC(=O)Nc3cccc(S(=O)(=O)N4CCCC4)c3)c2n1 | 75* | -3 | 19 | 15 | -15 | 8 | 34* | 57* | 9 | 7
COc1ccc(-c2cccc3[nH]c4c(c23)CCN2C(=O)[C@H]3[C@H](C)ON(C)[C@H]3C[C@@H]42)cc1 | 50* | / | / | 9 | / | / | 22* | 33 | 8 | 8
C=CCOC(=O)C1=C(C)NC(SCC(=O)Nc2nccs2)=C(C#N)C1c1cccs1 (configuration not stated) | 53* | -4 | -4 | 18 | 3 | -3 | 19 | 38 | 11 | 25
COc1ccc(CCN2C(=O)c3[nH]nc(-c4ccccc4O)c3C2c2cccc(Cl)c2)cc1 (configuration not stated) | 59* | -1 | -14 | 12 | 12 | 7 | 19 | 40 | 8 | 12
O=C(O)c1ccc(CNC(=O)C23CC4CC(CC(C4)C2)C3)cc1 | -8 | 1 | -5 | 1 | 6 | 2 | / | / | / | /
Cc1cc(N2CCNC[C@@H]2C)ccc1N1CCN(Cc2ccccc2)[C@H](C)C1 | -8 | / | / | 10 | / | / | / | / | / | /
COc1cc(/C=N\NC(=O)c2ccc(-c3ccccc3)cc2)cc(OC)c1OC(C)=O | 61* | 0 | 4 | 8 | 2 | -4 | 29* | 38 | 8 | 3
Cc1ccccc1NC(=O)Cc1nc(CSc2nnc(-c3ccc4c(c3)OCO4)o2)cs1 | 55* | 2 | 25 | 15 | -17 | -8 | 25* | 37 | 8 | 5
C[C@@H](NC(=O)c1nc[nH]c1C(=O)NCC(=O)OCc1ccccc1)c1ccccc1 | 68* | -2 | 33* | 15 | -13 | 9 | 32* | 55* | 8 | 10
